Test results from ChEMBL document CHEMBL1828621, “Single step synthesis of new fused pyrimidine derivatives and their evaluation as potent Aurora-A kinase inhibitors” (Eur J Med Chem, 2011).
Converted amounts (≈) assume the structure as drawn.

Experiments:
HCT-116 [1] = test: Cytotoxicity against human HCT116 cells after 48 hrs by sulforhodamine B method; assay type: functional, cell-based; conditions: HCT-116, 48 h
Procedure, shortened: (§1)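 HCT116 colon tumour cells grown in RPMI 1640 with 5% FBS and 2 mM L-glutamine. Seeded at 10,000 cells/well and held 24 h at 37 °C, 5% CO₂ before dosing. Drugs kept as DMSO stocks at 400-fold the top final concentration, diluted in medium with gentamicin, tested at four concentrations for 48 h. Fixed with cold TCA (final 10%) for 60 min at 4 °C, stained with 0.4% SRB, bound dye dissolved in Tris-EDTA, read on an ELISA reader. Extra plates fixed at dosing served as baseline.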

Aurora kinase A = biological target: T1, Aurora kinase A (Homo sapiens, UniProt O14965); test: Inhibition of GST-tagged Aurora A kinase expressed in insect cells assessed as inhibition of [33P]gamma-ATP incorporation in substrate after 60 mins by scintillation counting
T1 sequence (O14965 whole entry): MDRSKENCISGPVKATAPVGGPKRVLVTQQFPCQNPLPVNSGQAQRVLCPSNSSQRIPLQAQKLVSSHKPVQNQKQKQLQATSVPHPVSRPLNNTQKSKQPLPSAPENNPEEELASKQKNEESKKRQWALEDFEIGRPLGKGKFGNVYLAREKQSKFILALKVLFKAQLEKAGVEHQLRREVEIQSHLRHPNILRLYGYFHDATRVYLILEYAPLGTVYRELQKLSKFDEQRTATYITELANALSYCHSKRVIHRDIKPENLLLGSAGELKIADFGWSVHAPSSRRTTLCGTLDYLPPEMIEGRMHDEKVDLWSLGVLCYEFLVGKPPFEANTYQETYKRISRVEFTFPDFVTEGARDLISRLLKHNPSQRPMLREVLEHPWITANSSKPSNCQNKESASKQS
Procedure, shortened: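 Reaction: biotinylated CHOCKtide substrate with ATP/[γ-33P]ATP mix, 60 min at room temperature, in 50 mM HEPES pH 7.5, 10 mM MgCl₂, 1 mM DTT, NaVO₃ and 0.2 mg/mL BSA. Stopped with EDTA/ATP plus streptavidin SPA beads; beads floated on 5 M CsCl and counted for phosphate incorporated into substrate.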

HCT-116 [2] = test: Cytotoxicity against human HCT116 cells assessed as cell survival at 1 ug/ml after 48 hrs by sulforhodamine B method relative to control; assay type: functional; procedure, shortened: as §1
HCT-116 [3] = test: Cytotoxicity against human HCT116 cells assessed as cell survival at 5 ug/ml after 48 hrs by sulforhodamine B method relative to control; assay type: functional; procedure, shortened: as §1
HCT-116 [4] = test: Cytotoxicity against human HCT116 cells assessed as cell survival at 2.5 ug/ml after 48 hrs by sulforhodamine B method relative to control; assay type: functional; procedure, shortened: as §1
HCT-116 [5] = test: Cytotoxicity against human HCT116 cells assessed as cell survival at 10 ug/ml after 48 hrs by sulforhodamine B method relative to control; assay type: functional; procedure, shortened: as §1

Row | IC50 (Aurora kinase A; read-out: IC50) | IC50 (Aurora kinase A) | SMILES | IC50 (HCT-116 [1]) | Ratio (HCT-116 [2]) | Ratio (HCT-116 [3]) | Ratio (HCT-116 [4]) | Ratio (HCT-116 [5])
1 | 101 nM |  | Cc1cc2ncc(S(=O)(=O)c3ccccc3)c(-c3ccccc3)n2n1 | > 25 µg/mL | 0.774 | 0.671 | 0.698 | 0.597
2 |  | Not Active | Cc1nn2c(-c3ccccc3)c(S(=O)(=O)c3ccccc3)cnc2c1Br | 2.21 µg/mL (≈ 5.16 µM) | 0.529 | 0.253 | 0.373 | 0.183
3 | 39 nM |  | O=S(=O)(c1ccccc1)c1cnc2c(Br)c(-c3ccccc3)nn2c1-c1ccccc1 | 1.34 µg/mL (≈ 2.73 µM) | 0.629 | 0.271 | 0.42 | 0.24
4 |  | Not Active | O=S(=O)(c1ccccc1)c1cnc2nc3ccccc3n2c1-c1ccccc1 | > 25 µg/mL | 0.984 | 0.845 | 0.885 | 0.82
5 | 104 nM |  | O=S(=O)(c1ccccc1)c1cnc2ncnn2c1-c1ccccc1 | 1.97 µg/mL (≈ 5.86 µM) | 0.689 | 0.294 | 0.302 | 0.256
6 |  | Not Active | Cc1ccc(-c2c(S(=O)(=O)c3ccccc3)cnc3cc(-c4ccccc4)nn23)cc1 | 18 µg/mL (≈ 42.3 µM) | 1 | 0.701 | 0.745 | 0.253
7 |  | Not Active | Cc1ccc(-c2c(S(=O)(=O)c3ccccc3)cnc3c(Br)c(-c4ccccc4)nn23)cc1 | 14 µg/mL (≈ 27.8 µM) | 1 | 0.53 | 0.701 | 0.309

Further lines, the compound ahead of its results:

Row | SMILES | IC50 (Aurora kinase A; read-out: IC50) | IC50 (Aurora kinase A) | IC50 (HCT-116 [1]) | Ratio (HCT-116 [2]) | Ratio (HCT-116 [3]) | Ratio (HCT-116 [4]) | Ratio (HCT-116 [5])
8 | O=S(=O)(c1ccccc1)c1cnc2cc(-c3ccccc3)nn2c1-c1ccccc1 | 51 nM |  | 1.27 µg/mL (≈ 3.09 µM) | 0.683 | 0.43 | 0.455 | 0.377
9 | COc1ccc(-c2cc3ncc(S(=O)(=O)c4ccccc4)c(-c4ccccc4)n3n2)cc1 | 25 nM |  | 1.28 µg/mL (≈ 2.9 µM) | 0.516 | 0.288 | 0.436 | 0.217
10 | O=S(=O)(c1ccccc1)c1cnc2cc(-c3ccc(Cl)cc3)nn2c1-c1ccccc1 | 120 nM |  | 1.64 µg/mL (≈ 3.68 µM) | 0.56 | 0.42 | 0.508 | 0.42
11 | O=S(=O)(c1ccccc1)c1cnc2cc(-c3ccccc3)nn2c1-c1ccc(Cl)cc1 |  | Not Active | > 25 µg/mL | 0.987 | 0.894 | 0.953 | 0.797
12 | COc1ccc(-c2cc3ncc(S(=O)(=O)c4ccccc4)c(-c4ccc(Cl)cc4)n3n2)cc1 |  | Not Active | > 25 µg/mL | 0.824 | 0.778 | 0.794 | 0.744
13 | Cc1ccc(-c2c(S(=O)(=O)c3ccccc3)cnc3cc(-c4ccc(Cl)cc4)nn23)cc1 |  | Not Active | 9.3 µg/mL (≈ 20.2 µM) | 1 | 0.382 | 0.665 | 0.333
14 | O=S(=O)(c1ccccc1)c1cnc2nc3ccccc3n2c1-c1ccc(Cl)cc1 |  | Not Active | > 25 µg/mL | 0.95 | 0.889 | 0.905 | 0.79
15 | O=S(=O)(c1ccccc1)c1cnc2nc3ccccc3n2c1-c1ccc(Br)cc1 |  | Not Active | 16.3 µg/mL (≈ 35.1 µM) | 1 | 0.624 | 0.748 | 0.209
16 | O=S(=O)(c1ccccc1)c1cnc2ncnn2c1-c1ccc(Cl)cc1 | 9240 nM |  | 2.15 µg/mL (≈ 5.8 µM) | 0.786 | 0.316 | 0.377 | 0.243
17 | Cc1ccc(-c2cc3ncc(S(=O)(=O)c4ccccc4)c(-c4ccc(C)cc4)n3n2)cc1 |  | Not Active | 10.5 µg/mL (≈ 23.9 µM) | 1 | 0.408 | 0.764 | 0.246
18 | COc1cccc2c1C(=O)c1c(O)c3c(c(O)c1C2=O)C[C@@](O)(C(=O)CO)C[C@@H]3O[C@H]1C[C@H](N)[C@H](O)[C@H](C)O1 [DOXORUBICIN] | 40 nM |  | 1.3 µg/mL (≈ 2.39 µM) | 0.523 | 0.42 | 0.439 | 0.291
